Calls of active or inactive are those of the source. The calls are words filed in the database; no cut-off is given here.
Biological target: T1, Mitogen-activated protein kinase kinase kinase 5 (Homo sapiens) (UniProt Q99683)
T1 sequence (whole entry): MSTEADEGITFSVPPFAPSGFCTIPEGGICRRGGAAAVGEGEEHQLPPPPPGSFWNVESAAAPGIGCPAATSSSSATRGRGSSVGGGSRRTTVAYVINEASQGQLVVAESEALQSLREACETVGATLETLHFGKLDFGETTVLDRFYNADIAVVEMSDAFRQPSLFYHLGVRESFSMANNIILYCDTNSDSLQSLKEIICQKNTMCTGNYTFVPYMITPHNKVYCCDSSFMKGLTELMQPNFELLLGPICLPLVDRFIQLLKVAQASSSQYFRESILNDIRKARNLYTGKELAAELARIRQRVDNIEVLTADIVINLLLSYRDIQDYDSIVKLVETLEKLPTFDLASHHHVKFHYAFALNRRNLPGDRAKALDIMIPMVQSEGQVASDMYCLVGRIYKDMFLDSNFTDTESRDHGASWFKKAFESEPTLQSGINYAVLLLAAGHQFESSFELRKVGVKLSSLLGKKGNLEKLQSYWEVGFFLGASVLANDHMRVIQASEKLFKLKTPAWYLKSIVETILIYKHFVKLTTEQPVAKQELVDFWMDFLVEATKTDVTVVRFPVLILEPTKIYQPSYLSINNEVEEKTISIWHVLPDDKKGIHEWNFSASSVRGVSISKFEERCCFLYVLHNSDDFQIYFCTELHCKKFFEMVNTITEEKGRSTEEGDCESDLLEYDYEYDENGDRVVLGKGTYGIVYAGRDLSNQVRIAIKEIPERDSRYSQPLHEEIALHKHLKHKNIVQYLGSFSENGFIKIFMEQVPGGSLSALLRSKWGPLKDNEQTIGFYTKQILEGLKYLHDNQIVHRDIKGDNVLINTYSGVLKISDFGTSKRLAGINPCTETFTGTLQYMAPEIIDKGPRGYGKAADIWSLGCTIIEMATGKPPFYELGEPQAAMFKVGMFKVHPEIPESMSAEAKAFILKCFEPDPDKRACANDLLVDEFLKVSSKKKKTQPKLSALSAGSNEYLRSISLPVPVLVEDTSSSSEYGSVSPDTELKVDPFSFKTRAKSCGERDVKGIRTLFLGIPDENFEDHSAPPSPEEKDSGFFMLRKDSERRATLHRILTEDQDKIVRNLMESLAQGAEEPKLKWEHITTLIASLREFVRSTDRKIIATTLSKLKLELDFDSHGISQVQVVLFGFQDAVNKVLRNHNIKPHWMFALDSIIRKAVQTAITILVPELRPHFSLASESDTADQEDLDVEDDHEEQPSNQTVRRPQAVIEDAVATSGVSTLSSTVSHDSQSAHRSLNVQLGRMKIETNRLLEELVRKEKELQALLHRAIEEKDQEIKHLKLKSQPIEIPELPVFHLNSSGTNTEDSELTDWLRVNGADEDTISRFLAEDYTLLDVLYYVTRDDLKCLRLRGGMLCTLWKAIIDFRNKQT
Assay: Inhibition of recombinant full length human ASK1 expressed in HEK293/AP1-Luc cells assessed as reduction in autophosphorylation at Thr-838 residue at 10 uM after 30 mins by Western blot analysis
Assay type: cell-based
Procedure, shortened: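 Stable HEK293/AP-1luc pools expressing wild-type or K709R full-length human ASK1 (or parental cells) plated in DMEM with 10% FBS, Geneticin and puromycin. Next day, washed in serum-free medium, then treated with 10 μM compound (final) at 37 °C for 30 min. Cells lysed in M-PER with protease/phosphatase inhibitors; protein by BCA; Western blot for ASK1, phospho-Thr838 ASK1 and α-tubulin.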

COc1ccc(S(C)(=O)=O)cc1C(=O)Nc1cccc(-c2nncn2C(C)C)n1
inhibition: Active

Source: ChEMBL document CHEMBL4251655 (Eur J Med Chem, 2018)
